Data: ChEMBL document CHEMBL2331505, “Synthesis of quinoline derivatives: discovery of a potent and selective phosphodiesterase 5 inhibitor for the treatment of Alzheimer's disease” (Eur J Med Chem, 2013)
Each block holds one compound with its values, some of them ahead of it.

Tests used:
Phosphodiesterase 8 = Phosphodiesterase 8 (Homo sapiens, UniProt O95263+O60658); assay: Inhibition of PDE8 (unknown origin) using FAM-cAMP as substrate after 60 mins by fluorescence assay; type: protein assay
[1] = target: cGMP-specific 3',5'-cyclic phosphodiesterase (Homo sapiens, UniProt O76074); assay: Inhibition of PDE5 (unknown origin) using FAM-cGMP as substrate after 60 mins by fluorescence assay
Homo sapiens [2] = species on record: Homo sapiens; assay: Selectivity ratio of IC50 for PDE4 (unknown origin) to IC50 for PDE5 (unknown origin)
Mus musculus [3] = assay: Reversal of contextual fear memory deficit in APP/PS1 transgenic mouse assessed as increase in freezing behavior at 3 mg/kg, ip after 3 weeks (reference value: 10%); type: functional; conditions: route intraperitoneal
Phosphodiesterase 4 = Phosphodiesterase 4 (Homo sapiens, UniProt P27815+Q08499+Q07343+Q08493); assay: Inhibition of PDE4 (unknown origin) using FAM-cAMP as substrate after 60 mins by fluorescence assay; type: protein assay
Phosphodiesterase 1 = Phosphodiesterase 1 (Homo sapiens, UniProt P54750+Q01064+Q14123); assay: Inhibition of PDE1 (unknown origin) using FAM-cGMP and FAM-cAMP as substrate after 60 mins by fluorescence assay; type: protein assay
Homo sapiens [4] = species on record: Homo sapiens; assay: Selectivity ratio of IC50 for PDE8 (unknown origin) to IC50 for PDE5 (unknown origin)
[5] = target: cAMP and cAMP-inhibited cGMP 3',5'-cyclic phosphodiesterase 10A (Homo sapiens, UniProt Q9Y233); assay: Inhibition of PDE10 (unknown origin) using FAM-cGMP and FAM-cAMP as substrate after 60 mins by fluorescence assay
Plasma [6] = assay: Cmax in mouse plasma at 50 mg/kg, po; type: ADME, organism-based; parameters: dose 50 mg/kg, route oral; conditions: in vivo
In short: (§1)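 Male BALB/c mice dosed once orally at 50 mg/kg in 0.05% aqueous methylcellulose. Blood (retro-orbital, heparin) and brain were taken at 0, 0.25, 0.5, 1, 2 and 4 h, three mice per time point. Plasma and methanol brain homogenate were extracted with methanol plus internal standard and analysed by LC/MS/MS. Quantitation used analyte/internal standard peak-area ratios with weighted (1/x2) linear regression.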

Phosphodiesterase 6 = assay: Inhibition of PDE6 (unknown origin) using FAM-cGMP as substrate after 60 mins by fluorescence assay; type: protein assay, Homo sapiens
Mus musculus [7] = assay: Reversal of contextual fear memory deficit in amyloid beta42-infused mouse assessed as increase in freezing behavior at 3 to 10 mg/kg, po administered immediately post electric shock measured after 24 hrs (reference value: 10%); type: functional; conditions: dose mg/kg 3-10
In short: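 Aβ42 (200 nM, 1 μl over 1 min) or vehicle was infused bilaterally into the dorsal hippocampus through cannulas implanted 6–8 days earlier under Avertin. Infusion was 15 min before foot-shock training. Compound was given at 3 or 10 mg/kg p.o. immediately after training. Freezing was scored for 5 min in the same chamber 24 h later.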

Homo sapiens [8] = species on record: Homo sapiens; assay: Selectivity ratio of IC50 for PDE9 (unknown origin) to IC50 for PDE5 (unknown origin)
Plasma [9] = assay: Mean residence time in mouse plasma at 50 mg/kg, po; type: ADME, organism-based; parameters: dose 50 mg/kg, route oral; conditions: in vivo
Homo sapiens [10] = species on record: Homo sapiens; assay: Selectivity ratio of IC50 for PDE11 (unknown origin) to IC50 for PDE5 (unknown origin)
Mus musculus [11] = assay: Inhibition of PDE5 in C57Bl6 mouse assessed as increase in electric shock-induced hippocampal cGMP level measured per mg of protein at 3 mg/kg, ip administered 30 mins prior to electric shock induction measured after 1 min (reference value: 0.41 0.028 pmol); type: functional, Hippocampus; conditions: route intraperitoneal
In short: (§2)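 Male and female C57Bl6 mice, 2–3 months old, 20–25 g, received 3 mg/kg i.p. in 2% DMSO/2% Tween or vehicle alone. Foot shock was given 30 min later. Mice were killed 10 s, 1 min or 3 min after shock and the hippocampus was snap-frozen. cGMP was measured by enzyme immunoassay in duplicate and normalised to BCA protein; n=3 per group.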

[12] = Ratio of AUC (0 to infinity) in mouse brain to AUC (0 to infinity) in mouse plasma; type: ADME, cell-free
In short: (§3)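 Male BALB/c mice given 50 mg/kg p.o. in 0.05% methylcellulose aqueous solution. Blood (retro-orbital, heparin) and brain taken at 0, 0.25, 0.5, 1.0, 2.0 and 4.0 h, three mice per time point. Plasma and methanol brain homogenate extracted with internal standard and quantified by LC/MS/MS (peak area ratio, weighted linear regression). Ratio is brain over plasma parameter.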

Homo sapiens [13] = species on record: Homo sapiens; assay: Selectivity ratio of IC50 for PDE7 (unknown origin) to IC50 for PDE5 (unknown origin)
Brain [14] = assay: AUC (0 to t) in mouse brain at 50 mg/kg, po; type: ADME, organism-based; parameters: dose 50 mg/kg, route oral; conditions: in vivo; in short: as §1
Mus musculus [15] = assay: Reversal of post synaptic dysfunction in APP/PS1 transgenic mouse assessed as increase in theta burst-induced long term potentiation at 3 mg/kg/day, ip administered 3 weeks measured after 9 to 12 weeks […] (reference value: 112.29 9.12%); type: functional; conditions: route intraperitoneal
Plasma [16] = assay: Tmax in mouse plasma at 50 mg/kg, po; type: ADME, organism-based; parameters: dose 50 mg/kg, route oral; conditions: in vivo; in short: as §1
[17] = Cmax in mouse brain at 50 mg/kg, po; type: ADME, organism-based; parameters: dose 50 mg/kg, route oral; in short: as §1
Homo sapiens [18] = species on record: Homo sapiens; assay: Selectivity ratio of IC50 for PDE6 (unknown origin) to IC50 for PDE5 (unknown origin)
Phosphodiesterase 7 = Phosphodiesterase 7 (Homo sapiens, UniProt Q13946+Q9NP56); assay: Inhibition of PDE7 (unknown origin) using FAM-cAMP as substrate after 60 mins by fluorescence assay; type: protein assay
Mus musculus [19] = assay: Reversal of contextual fear memory deficit in APP/PS1 transgenic mouse assessed as increase in freezing behavior at 3 mg/kg/day, ip administered 3 weeks measured after 9 to 12 weeks […] (reference value: 10%); type: functional; conditions: route intraperitoneal
Hippocampus [20] = assay: (§4) Reversal of post synaptic dysfunction in APP/PS1 transgenic mouse hippocampal assessed as increase in theta burst-induced long term potentiation at 50 nM incubated 10 mins prior to theta burst induction measured after 2 hrs for 5 mins by electrophysiological assay (reference value: 145.84 7.78%); type: functional
In short: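 Transverse hippocampal slices (400 μm) from APP/PS1 mice were kept in an interface chamber at 29 °C and perfused with aerated ACSF, pH 7.4. Compound (50 nM) was bath-applied for 10 min before tetanus. CA1 fEPSP slopes were expressed as % of baseline, averaged over the last 5 min of a 2 h recording.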

Mus musculus [21] = assay: Inhibition of PDE5 in C57Bl6 mouse assessed as increase in electric shock-induced hippocampal cGMP level measured per mg of protein at 3 mg/kg, ip administered 30 mins prior to electric shock induction measured after 10 secs (reference value: 0.318 0.0145 pmol); type: functional, Hippocampus; conditions: route intraperitoneal; in short: as §2
[22] = Ratio of Cmax in mouse brain to Cmax in mouse plasma; type: ADME, cell-free; in short: as §3
Brain [23] = assay: AUC (0 to infinity) in mouse brain at 50 mg/kg, po; type: ADME, organism-based; parameters: dose 50 mg/kg, route oral, time infinity; conditions: in vivo; in short: as §1
Homo sapiens [24] = species on record: Homo sapiens; assay: Selectivity ratio of IC50 for PDE3 (unknown origin) to IC50 for PDE5 (unknown origin)
Mus musculus [25] = assay: Inhibition of PDE5 in C57Bl6 mouse assessed as increase in electric shock-induced hippocampal cGMP level measured per mg of protein at 3 mg/kg, ip administered 30 mins prior to electric shock induction measured after 3 mins (reference value: 0.46 0.0385 pmol); type: functional, Hippocampus; conditions: route intraperitoneal; in short: as §2
Brain [26] = assay: Mean residence time in mouse brain at 50 mg/kg, po; type: ADME, organism-based; parameters: dose 50 mg/kg, route oral; conditions: in vivo; in short: as §1
Plasma [27] = assay: AUC (0 to infinity) in mouse plasma at 50 mg/kg, po; type: ADME, organism-based; parameters: time infinity, dose 50 mg/kg, route oral; conditions: in vivo; in short: as §1
Brain [28] = assay: Tmax in mouse brain at 50 mg/kg, po; type: ADME, organism-based; parameters: dose 50 mg/kg, route oral; conditions: in vivo; in short: as §1
[29] = Ratio of AUC (0 to t) in mouse brain to AUC (0 to t) in mouse plasma; type: ADME, cell-free; in short: as §3
Homo sapiens [30] = species on record: Homo sapiens; assay: Selectivity ratio of IC50 for PDE10 (unknown origin) to IC50 for PDE5 (unknown origin)
Plasma [31] = assay: AUC (0 to t) in mouse plasma at 50 mg/kg, po; type: ADME, organism-based; parameters: dose 50 mg/kg, route oral; conditions: in vivo; in short: as §1
Homo sapiens [32] = species on record: Homo sapiens; assay: Selectivity ratio of IC50 for PDE2 (unknown origin) to IC50 for PDE5 (unknown origin)
[33] = target: cGMP-dependent 3',5'-cyclic phosphodiesterase (Homo sapiens, UniProt O00408); assay: Inhibition of PDE2 (unknown origin) using FAM-cGMP and FAM-cAMP as substrate after 60 mins by fluorescence assay
[34] = target: High affinity cGMP-specific 3',5'-cyclic phosphodiesterase 9A (Homo sapiens, UniProt O76083); assay: Inhibition of PDE9 (unknown origin) using FAM-cGMP as substrate after 60 mins by fluorescence assay
Phosphodiesterase 3 = Phosphodiesterase 3 (Homo sapiens, UniProt Q14432+Q13370); assay: Inhibition of PDE3 (unknown origin) using FAM-cGMP and FAM-cAMP as substrate after 60 mins by fluorescence assay; type: protein assay
Homo sapiens [35] = species on record: Homo sapiens; assay: Selectivity ratio of IC50 for PDE1 (unknown origin) to IC50 for PDE5 (unknown origin)
[36] = target: Dual 3',5'-cyclic-AMP and -GMP phosphodiesterase 11A (Homo sapiens, UniProt Q9HCR9); assay: Inhibition of PDE11 (unknown origin) using FAM-cGMP and FAM-cAMP as substrate after 60 mins by fluorescence assay
Hippocampus [37] = assay: as §4, with “of amyloid beta42-induced” for “of”, “in” for “in APP/PS1 transgenic”, “60 mins” for “2 hrs”, “144.65 9.99%)” for “145.84 7.78%)”; type: functional

Sequence of cGMP-dependent 3',5'-cyclic phosphodiesterase (O00408 whole entry): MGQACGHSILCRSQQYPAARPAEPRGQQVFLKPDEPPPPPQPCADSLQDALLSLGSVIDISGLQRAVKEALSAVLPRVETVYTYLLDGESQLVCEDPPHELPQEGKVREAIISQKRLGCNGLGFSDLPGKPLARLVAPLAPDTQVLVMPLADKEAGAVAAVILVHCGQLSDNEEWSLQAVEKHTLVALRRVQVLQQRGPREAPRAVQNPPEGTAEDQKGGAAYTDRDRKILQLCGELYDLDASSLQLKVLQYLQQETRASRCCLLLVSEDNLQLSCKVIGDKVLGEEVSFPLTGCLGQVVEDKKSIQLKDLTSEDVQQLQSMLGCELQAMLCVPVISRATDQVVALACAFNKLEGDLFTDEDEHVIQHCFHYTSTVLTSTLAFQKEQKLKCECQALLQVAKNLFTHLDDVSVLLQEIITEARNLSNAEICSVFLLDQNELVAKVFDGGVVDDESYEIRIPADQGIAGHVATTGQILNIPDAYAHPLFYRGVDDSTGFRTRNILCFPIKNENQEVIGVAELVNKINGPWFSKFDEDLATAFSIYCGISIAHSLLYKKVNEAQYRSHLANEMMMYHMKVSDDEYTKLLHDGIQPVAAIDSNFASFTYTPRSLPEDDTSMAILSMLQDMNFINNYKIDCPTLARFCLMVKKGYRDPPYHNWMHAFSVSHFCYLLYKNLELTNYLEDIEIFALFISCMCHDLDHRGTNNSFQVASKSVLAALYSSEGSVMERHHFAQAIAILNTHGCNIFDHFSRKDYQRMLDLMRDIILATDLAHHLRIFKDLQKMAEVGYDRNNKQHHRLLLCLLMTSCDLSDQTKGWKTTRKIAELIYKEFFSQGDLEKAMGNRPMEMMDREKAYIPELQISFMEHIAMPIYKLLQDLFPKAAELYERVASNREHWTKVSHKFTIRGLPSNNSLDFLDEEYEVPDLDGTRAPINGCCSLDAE
Sequence of cAMP and cAMP-inhibited cGMP 3',5'-cyclic phosphodiesterase 10A (Q9Y233 whole entry): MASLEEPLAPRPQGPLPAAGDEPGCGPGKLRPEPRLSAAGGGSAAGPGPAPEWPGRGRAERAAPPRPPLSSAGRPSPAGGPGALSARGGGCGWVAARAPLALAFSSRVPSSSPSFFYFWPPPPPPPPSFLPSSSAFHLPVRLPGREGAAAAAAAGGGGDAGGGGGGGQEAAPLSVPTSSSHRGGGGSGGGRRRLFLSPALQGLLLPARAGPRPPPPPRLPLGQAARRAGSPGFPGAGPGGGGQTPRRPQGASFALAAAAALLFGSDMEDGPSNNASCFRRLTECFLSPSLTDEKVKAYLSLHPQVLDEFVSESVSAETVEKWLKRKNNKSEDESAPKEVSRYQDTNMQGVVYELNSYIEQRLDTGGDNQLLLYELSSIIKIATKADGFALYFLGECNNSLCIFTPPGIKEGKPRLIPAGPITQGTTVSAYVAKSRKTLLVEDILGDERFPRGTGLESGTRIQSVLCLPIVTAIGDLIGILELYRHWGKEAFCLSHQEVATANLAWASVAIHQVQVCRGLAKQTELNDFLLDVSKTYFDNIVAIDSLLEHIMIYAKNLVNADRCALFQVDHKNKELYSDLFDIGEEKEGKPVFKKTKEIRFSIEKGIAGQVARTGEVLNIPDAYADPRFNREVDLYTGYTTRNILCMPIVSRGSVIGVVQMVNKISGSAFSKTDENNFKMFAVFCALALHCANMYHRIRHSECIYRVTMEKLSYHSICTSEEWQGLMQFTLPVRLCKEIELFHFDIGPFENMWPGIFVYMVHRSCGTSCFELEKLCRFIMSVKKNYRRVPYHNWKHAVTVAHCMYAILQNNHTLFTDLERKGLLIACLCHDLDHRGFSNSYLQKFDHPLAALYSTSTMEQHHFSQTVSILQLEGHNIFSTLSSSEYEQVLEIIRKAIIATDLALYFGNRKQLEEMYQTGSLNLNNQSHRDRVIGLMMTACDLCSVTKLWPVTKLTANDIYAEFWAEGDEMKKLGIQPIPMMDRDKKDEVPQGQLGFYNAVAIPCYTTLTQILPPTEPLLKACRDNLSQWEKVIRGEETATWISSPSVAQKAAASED
Sequence of High affinity cGMP-specific 3',5'-cyclic phosphodiesterase 9A (O76083 whole entry): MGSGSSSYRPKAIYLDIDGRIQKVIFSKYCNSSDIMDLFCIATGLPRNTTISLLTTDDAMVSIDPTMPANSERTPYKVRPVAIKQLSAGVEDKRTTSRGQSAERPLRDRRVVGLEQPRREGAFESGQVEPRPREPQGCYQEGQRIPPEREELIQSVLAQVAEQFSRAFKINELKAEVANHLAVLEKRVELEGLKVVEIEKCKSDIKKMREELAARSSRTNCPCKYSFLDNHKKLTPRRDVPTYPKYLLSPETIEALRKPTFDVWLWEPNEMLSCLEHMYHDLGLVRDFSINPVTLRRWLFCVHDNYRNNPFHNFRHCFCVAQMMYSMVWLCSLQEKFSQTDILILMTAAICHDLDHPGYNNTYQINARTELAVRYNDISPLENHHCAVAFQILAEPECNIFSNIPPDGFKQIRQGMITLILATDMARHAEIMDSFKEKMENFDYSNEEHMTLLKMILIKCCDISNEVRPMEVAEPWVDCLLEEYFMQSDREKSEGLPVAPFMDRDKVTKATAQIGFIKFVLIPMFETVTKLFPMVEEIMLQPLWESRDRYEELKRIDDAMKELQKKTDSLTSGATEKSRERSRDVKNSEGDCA
Sequence of Dual 3',5'-cyclic-AMP and -GMP phosphodiesterase 11A (Q9HCR9 whole entry): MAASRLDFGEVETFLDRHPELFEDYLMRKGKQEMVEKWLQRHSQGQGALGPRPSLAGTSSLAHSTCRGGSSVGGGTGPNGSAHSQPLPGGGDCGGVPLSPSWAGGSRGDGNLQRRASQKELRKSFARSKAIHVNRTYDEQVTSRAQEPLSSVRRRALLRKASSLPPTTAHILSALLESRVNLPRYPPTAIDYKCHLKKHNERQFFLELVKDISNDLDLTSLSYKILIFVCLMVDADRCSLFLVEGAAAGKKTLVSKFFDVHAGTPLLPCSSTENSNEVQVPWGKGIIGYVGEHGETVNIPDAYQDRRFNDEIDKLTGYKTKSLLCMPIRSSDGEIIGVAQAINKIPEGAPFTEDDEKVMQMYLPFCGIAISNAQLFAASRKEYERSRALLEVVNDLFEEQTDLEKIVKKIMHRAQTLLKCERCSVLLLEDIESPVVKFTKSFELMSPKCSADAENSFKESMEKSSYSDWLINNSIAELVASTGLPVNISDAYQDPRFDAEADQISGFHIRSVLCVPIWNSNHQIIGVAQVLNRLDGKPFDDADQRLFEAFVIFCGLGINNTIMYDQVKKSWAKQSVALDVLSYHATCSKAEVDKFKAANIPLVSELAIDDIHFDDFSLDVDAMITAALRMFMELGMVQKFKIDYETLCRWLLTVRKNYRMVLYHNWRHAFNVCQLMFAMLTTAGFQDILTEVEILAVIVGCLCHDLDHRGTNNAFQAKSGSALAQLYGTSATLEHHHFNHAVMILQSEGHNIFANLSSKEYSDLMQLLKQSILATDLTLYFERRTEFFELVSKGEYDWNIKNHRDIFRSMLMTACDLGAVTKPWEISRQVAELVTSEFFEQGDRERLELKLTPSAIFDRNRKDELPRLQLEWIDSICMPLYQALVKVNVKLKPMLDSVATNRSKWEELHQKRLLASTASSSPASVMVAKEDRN

IC50 (Phosphodiesterase 8): > 10 µM
SMILES: CCCc1nc(C)c2c(=O)nc(-c3cc(S(=O)(=O)N4CCN(CC)CC4)ccc3OCC)[nH]n12

IC50 [1]: 0.015 µM
SMILES: CCNc1cc(C#N)cc2c(NCc3ccc(OC)c(Cl)c3)c(CO)cnc12

SMILES: COc1ccc(CNc2c(CO)cnc3c(C4CC4)cc(C#N)cc23)cc1Cl
Ratio IC50 (Homo sapiens [2]): > 10000
Activity (Mus musculus [3]): 30%
IC50 (Phosphodiesterase 4): > 10 µM
IC50 (Phosphodiesterase 1): > 10 µM
Ratio IC50 (Homo sapiens [4]): > 10000
IC50 [5]: > 10 µM
Cmax (Plasma [6]): 1022 ng/mL
IC50 (Phosphodiesterase 6): 0.339 µM
IC50 (Phosphodiesterase 8): > 10 µM
Activity (Mus musculus [7]): 30%
Ratio IC50 (Homo sapiens [8]): > 10000
MRT (Plasma [9]): 1.61 h
Ratio IC50 (Homo sapiens [10]): > 10000
Activity (Mus musculus [11]): 0.69 pmol
Ratio AUC [12]: 0.37
Ratio IC50 (Homo sapiens [13]): > 10000
AUCt (Brain [14]): 418 ng·h/g
Activity (Mus musculus [15]): 180.9%
Tmax (Plasma [16]): 0.5 h
Cmax [17]: 385 ng/g
Ratio IC50 (Homo sapiens [18]): 1260
IC50 (Phosphodiesterase 7): > 10 µM
Activity (Mus musculus [19]): 30%
Activity (Hippocampus [20]): 180.85%
Activity (Mus musculus [21]): 0.83 pmol
Ratio [22]: 0.38
AUC (Brain [23]): 420 ng·h/g
Ratio IC50 (Homo sapiens [24]): > 10000
Activity (Mus musculus [25]): 0.89 pmol
MRT (Brain [26]): 1.66 h
AUC (Plasma [27]): 1133 ng·h/mL
Tmax (Brain [28]): 0.5 h
Ratio AUC [29]: 0.41
Ratio IC50 (Homo sapiens [30]): > 10000
AUCt (Plasma [31]): 1014 ng·h/mL
Ratio IC50 (Homo sapiens [32]): > 10000
IC50 [33]: > 10 µM
IC50 [34]: > 10 µM
IC50 (Phosphodiesterase 3): > 10 µM
Ratio IC50 (Homo sapiens [35]): > 10000
IC50 [36]: > 10 µM
Activity (Hippocampus [37]): 192.63%

IC50 (Phosphodiesterase 1): > 10 µM
IC50 [5]: > 10 µM
IC50 (Phosphodiesterase 8): > 10 µM
IC50 (Phosphodiesterase 7): > 10 µM
IC50 [33]: > 10 µM
IC50 [34]: > 10 µM
IC50 (Phosphodiesterase 3): > 10 µM
SMILES: CN1CC(=O)N2[C@H](c3ccc4c(c3)OCO4)c3[nH]c4ccccc4c3C[C@@H]2C1=O
